# Measured values pooled from the literature.
# Compare with care: the assays were run in different laboratories.
# Read-out: enzyme activity
# Mode: inhibitor
# ABL1: Tyrosine-protein kinase ABL1 (ABL1, Homo sapiens, UniProt P00519)
# ABL1 Y253F: Tyrosine-protein kinase ABL1 (ABL1, Homo sapiens, UniProt P00519, Y253F)
Compound,target,technique,concentration,inhibition [%]
CC/C(=N\NC(=O)NCc1cccc(O)c1)c1ccc(O)c(C)c1O,ABL1,,0.1 µM,-0.9
CS(=O)(=O)Nc1cccc(-c2csc(NC(=O)CSc3nc4nccnc4c(=O)n3CCc3ccccc3)n2)c1,"Tyrosine-protein kinase ABL1 (ABL1, Homo sapiens, UniProt P00519, E255K)",,10 µM,-2
CNc1cccc2cc(C(=O)Nc3ccc(C(=O)O)cc3)c(=O)[nH]c12,"Tyrosine-protein kinase ABL1 (ABL1, Homo sapiens, UniProt P00519, Q252H)",,10 µM,0.4
CCCS(=O)(=O)Nc1ccc(F)c(C(=O)c2c[nH]c3ncc(-c4ccc(Cl)cc4)cc23)c1F,ABL1,,1 µM,< 20
CNCc1ccc(-c2cc(-c3nc(-c4ccc(S(=O)(=O)C(C)C)cc4)cnc3N)on2)cc1,ABL1,,2 µM,34
CNC(=O)c1cc2c(Oc3ccc(NC(=O)C4(C(=O)Nc5ccc(F)cc5)CC4)cc3)ccnc2cc1OC,"Tyrosine-protein kinase ABL1 (ABL1, Homo sapiens, UniProt P00519, T315I)",radiometric,1 µM,75
CCOc1cc(-c2nncn2C)ccc1Nc1ncc2cc(C)nc(NCC(C)(C)C)c2n1,ABL1,FRET,1 µM,< 15
COc1cc2ncnc(Nc3ccc(Oc4ccccc4)c(C)c3C)c2cc1OC,ABL1,,1 µM,-4
COc1cc(-c2cc(-c3ccc(N4CCNCC4)cc3)cnc2N)cc(OC)c1OC,ABL1 Y253F,,0.1 µM,83
COc1cc2ncnc(Nc3ccc(Oc4ccccc4)cc3C)c2cc1OC,ABL1 Y253F,,1 µM,12
O=C(CSc1nc2nccnc2c(=O)n1CCc1ccccc1)Nc1nccs1,ABL1,,10 µM,4
CN(C)C1CCN(CC#Cc2nn(C3CCCC3)c3nc(NCc4ccccc4)ncc23)C1 (stereo not shown),ABL1,FRET,1 µM,6
C=CC(=O)Nc1cc(Nc2nccc(Nc3cc(Cl)c(F)cc3C(C)(C)O)n2)c(OC)cc1N1CC[C@@H](N(C)C)C1,ABL1,,1 µM,6
